Values joined by “and” are separate entries in the source; they are usually repeats but may differ in a detail not shown here. Equal values may be shown once.
Experiments:
PLD1 [1] = biological target: T1, PLD1 (Homo sapiens, UniProt Q13393); experiment: Drug affinity responsive target stability; type: binding; conditions: DARTS with immunoblotting
T1 sequence (Q13393 1-1074): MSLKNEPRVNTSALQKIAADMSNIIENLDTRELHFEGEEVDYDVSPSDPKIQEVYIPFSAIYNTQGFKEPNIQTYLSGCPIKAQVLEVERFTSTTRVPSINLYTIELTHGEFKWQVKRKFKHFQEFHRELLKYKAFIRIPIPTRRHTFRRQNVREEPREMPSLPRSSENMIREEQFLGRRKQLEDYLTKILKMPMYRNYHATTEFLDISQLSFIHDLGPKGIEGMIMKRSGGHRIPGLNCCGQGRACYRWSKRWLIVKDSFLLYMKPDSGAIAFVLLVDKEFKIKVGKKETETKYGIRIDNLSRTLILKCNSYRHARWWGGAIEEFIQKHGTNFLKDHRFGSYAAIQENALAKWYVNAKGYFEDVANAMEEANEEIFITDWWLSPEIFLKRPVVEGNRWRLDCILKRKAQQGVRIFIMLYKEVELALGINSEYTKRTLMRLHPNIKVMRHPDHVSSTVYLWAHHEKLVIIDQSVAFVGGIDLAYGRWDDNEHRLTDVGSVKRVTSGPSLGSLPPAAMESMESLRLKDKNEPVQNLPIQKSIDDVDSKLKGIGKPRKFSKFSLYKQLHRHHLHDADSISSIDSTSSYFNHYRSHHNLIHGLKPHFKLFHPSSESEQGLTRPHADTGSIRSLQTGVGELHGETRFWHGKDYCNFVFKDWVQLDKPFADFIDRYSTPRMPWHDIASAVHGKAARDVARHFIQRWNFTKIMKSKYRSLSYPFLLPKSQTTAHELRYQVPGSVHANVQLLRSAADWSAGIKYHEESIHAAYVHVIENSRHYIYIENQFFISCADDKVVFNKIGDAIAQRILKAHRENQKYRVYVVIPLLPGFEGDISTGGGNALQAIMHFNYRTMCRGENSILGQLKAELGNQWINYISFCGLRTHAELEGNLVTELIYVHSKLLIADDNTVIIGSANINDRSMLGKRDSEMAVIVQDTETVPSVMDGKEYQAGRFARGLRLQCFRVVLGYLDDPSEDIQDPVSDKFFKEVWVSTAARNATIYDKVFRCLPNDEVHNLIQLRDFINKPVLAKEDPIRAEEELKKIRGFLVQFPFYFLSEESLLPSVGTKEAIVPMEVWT
How it was run: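 A549 cells lysed in buffer with protease and phosphatase inhibitors. Cleared supernatant incubated with test compound for 1 h at RT, then digested with Pronase for 10 min at RT. Digestion stopped with SDS loading buffer and boiling at 100 °C for 5 min. PLD1 was detected by immunoblot, with β-tubulin as control.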

F614A mutant PLD1 = biological target: T2, F614A mutant PLD1 (Homo sapiens, UniProt Q13393, F652A); experiment: PLD activity assay in F614A mutant PLD1-transfected cells; type: cell-based
T2 sequence (Q13393 1-1036 isoform Q13393-2 F614A): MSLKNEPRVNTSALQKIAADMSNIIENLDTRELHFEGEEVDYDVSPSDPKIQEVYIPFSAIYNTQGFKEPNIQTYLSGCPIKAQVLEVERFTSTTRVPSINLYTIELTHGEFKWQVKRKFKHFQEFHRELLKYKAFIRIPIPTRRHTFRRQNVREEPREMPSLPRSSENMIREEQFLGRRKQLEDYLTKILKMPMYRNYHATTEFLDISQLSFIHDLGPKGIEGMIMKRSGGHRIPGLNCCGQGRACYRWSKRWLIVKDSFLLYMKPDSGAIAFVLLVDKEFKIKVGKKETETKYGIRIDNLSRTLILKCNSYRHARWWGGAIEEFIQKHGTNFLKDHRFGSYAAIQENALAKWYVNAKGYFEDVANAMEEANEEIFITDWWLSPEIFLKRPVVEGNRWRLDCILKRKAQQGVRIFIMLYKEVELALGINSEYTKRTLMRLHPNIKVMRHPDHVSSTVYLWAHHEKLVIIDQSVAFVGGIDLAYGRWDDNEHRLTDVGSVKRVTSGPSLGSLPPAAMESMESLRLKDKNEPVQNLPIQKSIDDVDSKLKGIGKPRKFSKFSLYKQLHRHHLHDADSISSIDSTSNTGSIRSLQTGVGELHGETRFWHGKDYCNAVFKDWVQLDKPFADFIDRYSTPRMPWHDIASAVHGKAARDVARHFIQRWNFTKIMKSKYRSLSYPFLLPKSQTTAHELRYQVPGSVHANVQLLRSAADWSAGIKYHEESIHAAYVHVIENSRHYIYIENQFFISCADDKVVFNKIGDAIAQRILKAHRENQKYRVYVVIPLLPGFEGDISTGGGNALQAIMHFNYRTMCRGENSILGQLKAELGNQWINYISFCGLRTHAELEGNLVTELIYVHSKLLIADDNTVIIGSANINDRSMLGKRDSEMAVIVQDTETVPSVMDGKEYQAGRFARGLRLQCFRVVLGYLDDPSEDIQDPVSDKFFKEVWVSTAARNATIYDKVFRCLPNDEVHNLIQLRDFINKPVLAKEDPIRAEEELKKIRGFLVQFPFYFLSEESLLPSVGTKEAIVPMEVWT

PLD1 [2] = biological target: T1, PLD1; experiment: PLD activity in PLD1-overexpressing A549 cells; type: cell-based
PLD = PLD activity inhibition in A549 cells; type: cell-based; conditions: read-out: IC50 for PLD inhibition
HCT116 cells = experiment: WST-1 cell viability assay, HCT116; type: cell-based; conditions: read-out: IC50 of viability; HCT116, WST-1, 48 h
How it was run: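 Cells grown in DMEM or RPMI 1640 with 10% FBS and 1% penicillin/streptomycin at 37 °C, 5% CO2. Seeded at 5 × 10^3 cells/well and held 24 h at 37 °C, then exposed to test compound for 48 h. WST-1 absorbance was read at 450 nm, in triplicate. IC50 was taken as the concentration giving 50% growth inhibition versus control.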

A549 cells = experiment: Cell apoptosis assay; type: cell-based; conditions: flow cytometry and caspase-3 activity assay
How it was run: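 Apoptosis detected by Annexin V-FITC staining and flow cytometry. For caspase-3, cells were grown to about 40% density and given test compound, or the inhibitor Ac-DEVD-CHO, at 10 μM for 48 h. After a PBS wash, 1 μM NucView 488 caspase-3 substrate was added for 30 min at RT, then 1 μM Hoechst 33342. Both fluorescences were read on a plate reader.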

[3] = Body weight of normal C57BL/6 mice without cancer cells; type: in vivo, mouse; conditions: oral, C57BL/6 without cancer cells, vs untreated
LLC lung cancer cells = experiment: LLC tumor model in immune-deficient nude mice; type: in vivo, mouse; conditions: immune-deficient nude mice injected with LLC cells

## N-(3,5-Bis(trifluoromethyl)phenyl)-3-(1H-indol-3-yl)propanamide [3r]
PLD1 [1]
  stability of PLD1 against Pronase: increased stability
F614A mutant PLD1
  PLD activity: did not significantly inhibit
PLD1 [2]
  PLD1 activity: selectively suppressed
PLD
  IC50: 1.97 µM
HCT116 cells
  IC50: 29 µM and 29.1 µM
A549 cells
  apoptosis of A549 cells: induced
[3]
  weight of the normal mice: no effect
LLC lung cancer cells
  tumor formation: significantly suppressed
